Data published in ChEMBL document CHEMBL2380256, “Discovery of novel Jak2-Stat pathway inhibitors with extended residence time on target” (Bioorg Med Chem Lett, 2013).
Activity calls are given as the source filed them. The calls are words filed in the database; no cut-off is given here.

How the values were obtained:
Homo sapiens = species on record: Homo sapiens; experiment: Selectivity ratio of IC50 for JAK3 (unknown origin) to IC50 for JAK2 (unknown origin)
How it was run: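 Jak2 and Jak3 enzyme IC50s determined at 5 mM ATP; the ratio is the Jak3 IC50 divided by the Jak2 IC50.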

[1] = Growth inhibition of mouse BA/F3 cells transfected with JAK3 TEL domain after 24 hrs by Alamar Blue assay; type: functional, cell-based; conditions: BaF3, 24 h
[2] = Growth inhibition of mouse BA/F3 cells transfected with JAK2 TEL domain after 24 hrs by Alamar Blue assay; type: functional; conditions: BaF3, 24 h
[3] = target: T1, Tyrosine-protein kinase JAK2 (Homo sapiens, UniProt O60674); experiment: Inhibition of JAK2 (unknown origin) using biotinylated TYK2 peptide as substrate after 60 mins
Target sequence in this assay (O60674 whole entry): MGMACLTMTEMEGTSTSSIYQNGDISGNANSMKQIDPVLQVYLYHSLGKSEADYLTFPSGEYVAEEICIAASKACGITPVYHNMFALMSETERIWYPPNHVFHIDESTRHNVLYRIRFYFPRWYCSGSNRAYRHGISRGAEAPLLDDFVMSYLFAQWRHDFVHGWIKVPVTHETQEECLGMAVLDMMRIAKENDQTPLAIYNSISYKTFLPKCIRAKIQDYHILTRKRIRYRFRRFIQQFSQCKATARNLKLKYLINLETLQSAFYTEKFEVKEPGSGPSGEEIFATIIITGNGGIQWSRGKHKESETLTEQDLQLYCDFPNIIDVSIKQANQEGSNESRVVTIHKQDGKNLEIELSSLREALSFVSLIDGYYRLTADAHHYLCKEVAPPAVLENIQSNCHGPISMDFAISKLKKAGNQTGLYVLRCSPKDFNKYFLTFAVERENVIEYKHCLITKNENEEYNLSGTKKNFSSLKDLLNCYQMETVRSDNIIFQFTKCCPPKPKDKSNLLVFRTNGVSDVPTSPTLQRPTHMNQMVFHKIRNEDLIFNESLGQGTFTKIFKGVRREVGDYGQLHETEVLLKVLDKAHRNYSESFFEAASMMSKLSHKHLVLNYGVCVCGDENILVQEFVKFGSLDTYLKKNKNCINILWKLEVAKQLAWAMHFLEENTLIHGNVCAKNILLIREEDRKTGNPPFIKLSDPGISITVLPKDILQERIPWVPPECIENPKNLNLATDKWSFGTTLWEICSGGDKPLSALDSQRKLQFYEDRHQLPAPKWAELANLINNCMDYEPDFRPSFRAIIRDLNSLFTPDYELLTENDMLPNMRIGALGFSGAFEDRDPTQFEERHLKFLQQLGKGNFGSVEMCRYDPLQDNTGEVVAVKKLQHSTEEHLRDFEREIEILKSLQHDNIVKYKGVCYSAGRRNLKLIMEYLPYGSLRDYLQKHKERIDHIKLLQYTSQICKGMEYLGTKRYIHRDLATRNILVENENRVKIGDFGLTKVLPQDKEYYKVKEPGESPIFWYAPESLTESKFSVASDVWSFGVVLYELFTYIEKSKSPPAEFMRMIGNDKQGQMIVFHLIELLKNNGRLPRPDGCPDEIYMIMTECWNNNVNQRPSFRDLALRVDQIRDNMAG

[4] = target: T2, Tyrosine-protein kinase JAK3 (Homo sapiens, UniProt P52333); experiment: Inhibition of JAK3 (unknown origin) using biotinylated poly-EY peptide as substrate after 60 mins by HTRF assay
T2 sequence (P52333 whole entry): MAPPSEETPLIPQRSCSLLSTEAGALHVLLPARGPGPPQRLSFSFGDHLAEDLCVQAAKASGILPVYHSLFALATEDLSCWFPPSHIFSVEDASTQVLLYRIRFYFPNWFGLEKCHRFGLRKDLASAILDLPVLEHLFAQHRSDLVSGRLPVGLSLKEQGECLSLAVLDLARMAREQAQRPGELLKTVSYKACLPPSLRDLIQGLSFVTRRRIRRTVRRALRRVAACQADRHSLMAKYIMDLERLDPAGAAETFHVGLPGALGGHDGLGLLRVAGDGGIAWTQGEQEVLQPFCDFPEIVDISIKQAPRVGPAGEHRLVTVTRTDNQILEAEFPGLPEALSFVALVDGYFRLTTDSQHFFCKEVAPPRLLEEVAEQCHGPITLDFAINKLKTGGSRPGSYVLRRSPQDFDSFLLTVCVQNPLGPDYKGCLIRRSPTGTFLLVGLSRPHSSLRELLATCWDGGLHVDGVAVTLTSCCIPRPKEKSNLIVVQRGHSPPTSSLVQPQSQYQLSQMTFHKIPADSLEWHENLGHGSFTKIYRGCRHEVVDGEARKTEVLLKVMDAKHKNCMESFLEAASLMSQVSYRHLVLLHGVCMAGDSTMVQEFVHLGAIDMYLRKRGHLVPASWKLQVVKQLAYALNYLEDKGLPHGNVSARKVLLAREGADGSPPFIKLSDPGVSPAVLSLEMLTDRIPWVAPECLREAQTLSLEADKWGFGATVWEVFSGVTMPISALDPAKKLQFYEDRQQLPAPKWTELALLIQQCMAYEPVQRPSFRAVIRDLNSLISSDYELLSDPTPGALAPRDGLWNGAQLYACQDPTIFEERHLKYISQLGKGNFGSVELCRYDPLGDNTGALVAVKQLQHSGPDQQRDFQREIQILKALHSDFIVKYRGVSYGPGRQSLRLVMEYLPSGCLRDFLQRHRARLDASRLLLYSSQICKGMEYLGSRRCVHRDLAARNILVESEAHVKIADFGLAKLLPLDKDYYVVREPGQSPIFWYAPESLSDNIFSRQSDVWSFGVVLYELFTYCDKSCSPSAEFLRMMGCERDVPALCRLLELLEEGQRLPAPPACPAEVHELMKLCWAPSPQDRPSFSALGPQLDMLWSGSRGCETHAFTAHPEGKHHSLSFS

[5] = Growth inhibition of human UKE1 cells harboring JAK2 V617F mutant after 2 days by [3H]-thymidine incorporation assay; type: functional
SET-2 = experiment: Growth inhibition of human SET2 harboring JAK2 V617F mutant after 24 hrs by Alamar Blue assay; type: functional; conditions: SET-2, 24 h
[6] = Volume of distribution at steady state in beagle dog at 5 mg/kg, po and 2.5 mg/kg, iv; type: ADME, organism-based, Canis lupus familiaris; conditions: in vivo, read-out: Vdss
How it was run: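 Male Beagle dogs. Oral 5 mg/kg in 0.1% HPMC; intravenous 2.5 mg/kg in HP-β-CD.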

[7] = Clearance in CD1 mouse at 10 mg/kg, po and 3 mg/kg, iv; type: ADME, organism-based; conditions: in vivo
How it was run: (§1)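 Single-dose PK: female CD-1 mice and male Han Wistar rats, 10 mg/kg po in 0.1% HPMC and 3 mg/kg iv in DMA/PEG/saline 40/40/20.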

[8] = Fraction unbound in nude mouse plasma allografted with mouse Ba/F3 cells expressing JAK2 TEL domain at 5 to 10 mg/kg, po qd after 6 hrs; type: ADME, organism-based, BaF3; parameters: dose 5-10 mg/kg, route oral
Mus musculus [9] = experiment: In vivo inhibition of JAK2 TEL domain (unknown origin) transfected in mouse Ba/F3 cells allografted in nude mouse assessed as inhibition of STAT5 phosphorylation at 5 mg/kg, po qd measured at 8 hrs relative to vehicle-treated control; type: functional; conditions: BaF3, 8 h
How it was run: (§2)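 Female nude mice implanted intravenously with Ba/F3 TEL-JAK2 cells on day 0 and given a single oral dose on day 10. pStat5 was measured at the stated times post-dose. % inhibition was scaled between vehicle and a control inhibitor as maximum and minimum, with n = 3 per dose and time point, reported as mean ±SD.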

[10] = Clearance in Han Wistar rat at 10 mg/kg, po and 3 mg/kg, iv; type: ADME, organism-based; conditions: in vivo; how it was run: as §1
[11] = target: T1, Tyrosine-protein kinase JAK2; experiment: Inhibition of JAK2 TEL domain (unknown origin) transfected in mouse Ba/F3 cells; type: cell-based; conditions: baf3
Target sequence in this assay (O60674 whole entry, looked up): as the sequence (O60674 whole entry) above

[12] = target: T1, Tyrosine-protein kinase JAK2; experiment: Competitive inhibition of JAK2 (unknown origin)
Target sequence in this assay (O60674 whole entry): as the sequence (O60674 whole entry) above

[13] = Oral bioavailability in Han Wistar rat at 10 mg/kg; type: ADME, organism-based; conditions: in vivo
How it was run: (§3)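 Oral bioavailability in female CD-1 mice and male Han Wistar rats: 10 mg/kg po (0.1% HPMC) versus 3 mg/kg iv (DMA/PEG/saline 40/40/20). %F = (AUCpo × DoseIV)/(AUCIV × Dosepo) × 100.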

[14] = AUC in CD1 mouse at 10 mg/kg, po and 3 mg/kg, iv; type: ADME, organism-based; conditions: plasma; how it was run: as §1
Mus musculus [15] = experiment: In vivo inhibition of JAK2 TEL domain (unknown origin) transfected in mouse Ba/F3 cells allografted in nude mouse assessed as inhibition of STAT5 phosphorylation at 10 mg/kg, po qd measured at 8 hrs relative to vehicle-treated control; type: functional; conditions: BaF3, 8 h; how it was run: as §2
Mus musculus [16] = experiment: In vivo inhibition of JAK2 TEL domain (unknown origin) transfected in mouse Ba/F3 cells allografted in nude mouse assessed as inhibition of STAT5 phosphorylation at 10 mg/kg, po qd after 6 hrs relative to vehicle-treated control; type: functional; conditions: BaF3, 6 h; how it was run: as §2
[17] = Total plasma concentration in nude mouse allografted with mouse Ba/F3 cells expressing JAK2 TEL domain at 10 mg/kg, po qd measured at 6 hrs; type: ADME, organism-based, BaF3; parameters: dose 10 mg/kg, route oral
How it was run: (§4)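 Female nude mice implanted intravenously with Ba/F3 TEL-JAK2 cells on day 0 and dosed orally on day 10. Total plasma drug concentration was measured at the stated times post-dose, averaged over n = 3 per dose and time point.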

[18] = Total plasma concentration in nude mouse allografted with mouse Ba/F3 cells expressing JAK2 TEL domain at 5 mg/kg, po qd measured at 2 hrs; type: ADME, organism-based, BaF3; parameters: dose 5 mg/kg, route oral; how it was run: as §4
[19] = Volume of distribution at steady state in CD1 mouse at 10 mg/kg, po and 3 mg/kg, iv; type: ADME, organism-based; conditions: in vivo, read-out: Vdss; how it was run: as §1
[20] = Oral bioavailability in CD1 mouse at 10 mg/kg; type: ADME, organism-based; conditions: in vivo; how it was run: as §3
[21] = Total plasma concentration in nude mouse allografted with mouse Ba/F3 cells expressing JAK2 TEL domain at 10 mg/kg, po qd measured at 8 hrs; type: ADME, organism-based, BaF3; parameters: dose 10 mg/kg, route oral; how it was run: as §4
[22] = target: T2, Tyrosine-protein kinase JAK3; experiment: Inhibition of JAK3 TEL domain (unknown origin) transfected in mouse Ba/F3 cells; type: cell-based, BaF3
[23] = Total plasma concentration in nude mouse allografted with mouse Ba/F3 cells expressing JAK2 TEL domain at 5 mg/kg, po qd measured at 8 hrs; type: ADME, organism-based, BaF3; parameters: dose 5 mg/kg, route oral; how it was run: as §4
[24] = Clearance in beagle dog at 5 mg/kg, po and […] mg/kg, iv; type: ADME, organism-based, Canis lupus familiaris; conditions: in vivo, 2.5 mg/kg
[25] = Total plasma concentration in nude mouse allografted with mouse Ba/F3 cells expressing JAK2 TEL domain at 5 mg/kg, po qd measured at 6 hrs; type: ADME, organism-based, BaF3; parameters: dose 5 mg/kg, route oral; how it was run: as §4
[26] = Total plasma concentration in nude mouse allografted with mouse Ba/F3 cells expressing JAK2 TEL domain at 10 mg/kg, po qd measured at 2 hrs; type: ADME, organism-based, BaF3; parameters: dose 10 mg/kg, route oral; how it was run: as §4
[27] = AUC in Han Wistar rat at 10 mg/kg, po and 3 mg/kg, iv; type: ADME, organism-based; conditions: plasma; how it was run: as §1
[28] = Volume of distribution at steady state in Han Wistar rat at 10 mg/kg, po and 3 mg/kg, iv; type: ADME, organism-based; conditions: in vivo, read-out: Vdss
Hepatocyte = experiment: Metabolic stability in human hepatocytes measured per 10^6 cells; type: ADME, cell-based
Mus musculus [29] = experiment: In vivo inhibition of JAK2 TEL domain (unknown origin) transfected in mouse Ba/F3 cells allografted in nude mouse assessed as inhibition of STAT5 phosphorylation at 5 mg/kg, po qd after 6 hrs; type: functional, organism-based; parameters: dose 5 mg/kg; conditions: BaF3; how it was run: as §2

Compound: Cc1cc(Nc2nc(N[C@@H](C)c3ncc(F)cn3)c(F)c(N3CCOCC3)n2)n[nH]1
- Ratio IC50 (Homo sapiens): 76
- GI50 ([1]; read-out: GI50): 390 nM
- GI50 [2]: 15 nM

Compound: Cc1cc(Nc2nc(N[C@@H](C)c3ccc(F)cn3)c(F)c(N3CCNCC3)n2)n[nH]1
- IC50 [3]: 4 nM
- IC50 [4]: 30 nM
- GI50 [1]: 480 nM

Compound: Cc1cc(Nc2nc(N[C@@H](C)c3ncc(F)cn3)cc(N3CCOCC3)n2)n[nH]1
- IC50 [3]: 5 nM
- IC50 [4]: 95 nM
- GI50 [2]: 58 nM

Compound: COc1cc(Nc2nc(N[C@@H](C)c3ncc(F)cn3)c(F)c(N3CCOCC3)n2)n[nH]1
- IC50 [3]: 37 nM
- IC50 [4]: 11200 nM
- GI50 ([1]; read-out: GI50): 9400 nM
- GI50 [2]: 160 nM

Compound: Cc1cc(Nc2nc(O[C@@H](C)c3ncc(F)cc3F)c(F)c(N3CCOCC3)n2)n[nH]1
- IC50 [3]: 4 nM
- IC50 [4]: 45 nM
- GI50 [5]: 30 nM
- GI50 ([1]; read-out: GI50): 430 nM
- GI50 [2]: 10 nM
- GI50 (SET-2): 18 nM

Compound: Cc1cc(Nc2nc(N[C@@H](C)c3ccc(F)cn3)c(F)c(N3CCN(S(C)(=O)=O)CC3)n2)n[nH]1
- IC50 [3]: 3 nM
- IC50 [4]: 20 nM
- GI50 [1]: 50 nM

Compound: Cc1cc(Nc2nc(N[C@@H](C)c3ncc(F)cc3F)c(F)c(N3CCOCC3)n2)n[nH]1
- Vd [6]: 2.5 L/kg
- clearance [7]: 18 mL/min/kg
- fraction unbound at 6 h [8]: 0.06
- IC50 [3]: 3 nM
- inhibition in vivo at 5 mg/kg (Mus musculus [9]): 50%
- IC50 [4]: 8 nM
- clearance [10]: 12 mL/min/kg
- GI50 [5]: 22 nM
- IC50 [11]: 7 nM
- Ki [12]: 1.41 nM
- bioavailability [13]: 51%
- AUC [14]: 13.3 µM·h
- inhibition in vivo at 10 mg/kg (Mus musculus [15]): 70%
- inhibition in vivo at 10 mg/kg (Mus musculus [16]): > 80%
- concentration at 6 h [17]: 248 ng/mL
- concentration at 2 h [18]: 228 ng/mL
- Vd [19]: 2.9 L/kg
- bioavailability [20]: 64%
- concentration at 8 h [21]: 123 ng/mL
- IC50 [22]: 370 nM
- GI50 ([1]; read-out: GI50): 300 nM
- concentration at 8 h [23]: 55 ng/mL
- clearance [24]: 14 mL/min/kg
- concentration at 6 h [25]: 98 ng/mL
- concentration at 2 h [26]: 376 ng/mL
- GI50 [2]: 8 nM
- AUC [27]: 17.7 µM·h
- Vd [28]: 3.1 L/kg
- Stability (Hepatocyte): 5.2 µL/min/1e6 cells
- GI50 (SET-2): 14 nM
- inhibition (Mus musculus [29]): Active

Compound: Cc1cc(Nc2cc(N3CCOCC3)nc(N[C@@H](C)c3ncc(F)cn3)n2)n[nH]1
- Ratio IC50 (Homo sapiens): > 10
